ARFGAP1 inh – rat ARFGAP1 inhibition; 360,000 compounds, 0.26% hits; Arfgap1-stimulated ARF1 GTP hydrolysis, GDP FP detection; AID 651572; inhibition, % at 16.5 µM; Q62848;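 active = inhibition above a per-plate limit, mean inhibition of low control wells plus 3 SD, cut at about 25% in these data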;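 also: 0% = DMSO wells with enzyme and 100% = wells lacking Arfgap1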
Target sequence (Q62848 1-136 limits assumed): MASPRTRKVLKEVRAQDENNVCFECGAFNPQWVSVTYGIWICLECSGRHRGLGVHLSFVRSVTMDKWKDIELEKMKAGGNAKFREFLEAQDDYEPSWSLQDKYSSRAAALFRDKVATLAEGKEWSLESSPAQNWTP
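Material: rat Arfgap1 GAP domain (His6, aa 1-136), purified enzyme. Also added: human ARF1(Δ1-17)-GTP substrate. Compound dosing: 16.5 µM single point, 1.26% DMSO. Timing: enzyme reaction 120 min at 25 °C after 20 min preincubation. Signal: GDP detection by fluorescence polarization. Read-out basis: percent inhibition of GAP-stimulated GDP formation, scaled between DMSO and no-Arfgap1 medians.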
esBAF inh – inhibitors of esBAF chromatin remodeling in mouse ES cells | 350,000 compounds, 2% hits | Bmi1-luciferase knock-in reporter, 24 h; 100% = twice the neutral-well signal | reporter increase, % at 12.5 µM | AID 602393; in the data active = activation above about 40%;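 also: 0% = median of the plate's neutral control wells and 100% = double that signal; a rise in the Bmi1 reporter signal indicates esBAF inhibition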
SMARCA2 activ – increases SMARCA2 function in MMTV reporter cells. MG213 cells, MMTV-luciferase reporter, dexamethasone, overnight. activation, % at 9.1 µM. 370,000 compounds, 1% hits; in the data active = activation above about 7.8%;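 also: 0% = vehicle wells and 100% = reference activator wells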
ASAP1 inh – inhibitors of human ASAP1 ArfGAP activity; Q9ULH1; ASAP1-stimulated ARF1 GTP hydrolysis, GDP FP detection; 360,000 compounds, 0.19% hits; AID 624377; inhibition, % at 16.5 µM; in the data active = inhibition above about 25%;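 also: 0% = vehicle with enzyme and substrate and 100% = no enzyme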
Target sequence (Q9ULH1 325-724 limits assumed): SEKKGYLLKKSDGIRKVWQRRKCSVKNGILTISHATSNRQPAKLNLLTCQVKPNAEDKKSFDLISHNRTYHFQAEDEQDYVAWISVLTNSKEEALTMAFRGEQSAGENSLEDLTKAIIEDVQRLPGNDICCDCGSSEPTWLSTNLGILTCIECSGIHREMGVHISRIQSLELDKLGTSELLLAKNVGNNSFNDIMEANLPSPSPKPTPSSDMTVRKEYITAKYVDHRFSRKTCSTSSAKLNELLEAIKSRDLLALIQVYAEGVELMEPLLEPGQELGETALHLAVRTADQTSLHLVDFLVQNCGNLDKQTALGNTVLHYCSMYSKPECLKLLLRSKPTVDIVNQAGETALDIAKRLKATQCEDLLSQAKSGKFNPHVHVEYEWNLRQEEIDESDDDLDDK
Active calls of the source: *. Rows were chosen to be rich in hits. Some 2.6% of all compounds tested hit in one or more screens of this group.

For Cc1ccsc1C(=O)NNC(=O)C1CCCCC1C(=O)O (configuration not stated) the results were ARFGAP1 inh 14, esBAF inh 33, SMARCA2 activ 2 and ASAP1 inh 2.
For O=C(Cc1ccccc1)N1CC[C@H]2[C@H](CO)Nc3ccc(Br)cc3[C@H]21 the results were esBAF inh -4.
`N#Cc1nc(COc2ccccc2)oc1N1CCCCC1` gave ARFGAP1 inh 0, esBAF inh 60*, SMARCA2 activ 1 and ASAP1 inh -8.
`Clc1cc(Cl)c2nc(N3CCOCC3)sc2c1` gave ARFGAP1 inh 1, esBAF inh 61*, SMARCA2 activ 5 and ASAP1 inh -4.
`CCOc1ccc(NC(=O)c2nnn(CC(=O)Nc3ccccc3OC)c2N)cc1` gave ARFGAP1 inh -7, esBAF inh 44*, SMARCA2 activ -1 and ASAP1 inh -8.
For O=C(c1cc(-c2ccc(Cl)c(Cl)c2)on1)N1CCCCC1 the results were ARFGAP1 inh -5, esBAF inh 56*, SMARCA2 activ 5 and ASAP1 inh 0.
For C[C@@H]1CN([C@H](C)CO)C(=O)c2cc(NC(=O)CCC(F)(F)F)ccc2O[C@@H]1CN(C)S(=O)(=O)c1cn(C)cn1 the results were esBAF inh 3.
Screening S=C(c1ccc(-c2ccc(Cl)cc2Cl)o1)N1CCCC1 returned ARFGAP1 inh -12, SMARCA2 activ 0 and ASAP1 inh -21.
Screening O=C(Nc1nc2ccccc2s1)c1ccccc1[N+](=O)[O-] returned ARFGAP1 inh 12, esBAF inh 50*, SMARCA2 activ 3 and ASAP1 inh 5.
For COc1cccc(S(=O)(=O)N[C@@H]2CC[C@H](CC(=O)NC3CCC3)O[C@H]2CO)c1 the results were esBAF inh 5.
O=C(/C=C/Nc1ccccc1Oc1ccccc1)c1ccco1 was read as ARFGAP1 inh -22, esBAF inh 14, SMARCA2 activ 7.9* and ASAP1 inh -8.
`CCOC(=O)c1ccc(NC(=O)c2ccccc2[N+](=O)[O-])cc1` gave ARFGAP1 inh 6, esBAF inh 73*, SMARCA2 activ -2 and ASAP1 inh 5.
For O=C(OCc1ccccc1F)c1ccc2c(c1)-c1ccccc1C2=O the results were esBAF inh 44*.
Screening O=[N+]([O-])c1cccnc1NCCc1ccccc1 returned ARFGAP1 inh 7, esBAF inh 73*, SMARCA2 activ -1 and ASAP1 inh -2.
Cc1ccc(C(C)(C)NC(=O)C2CCC(=O)N(C3CCCCCC3)C2)cc1 (configuration not stated) was read as ARFGAP1 inh 8, esBAF inh 74*, SMARCA2 activ 5 and ASAP1 inh -6.
Screening Cc1ccccc1NC(=O)C(=O)c1cn(C)c2ccccc12 returned ARFGAP1 inh -5, esBAF inh 56*, SMARCA2 activ 3 and ASAP1 inh -8.
Screening CC12CCC(c3c(CO)nn(-c4ccccc4)c31)C2(C)C (configuration not stated) returned ARFGAP1 inh 9, esBAF inh -5, SMARCA2 activ -2 and ASAP1 inh -4.
Screening O=C(COc1ccc(Cl)cc1Cl)N1CCCCCC1 returned ARFGAP1 inh -9, esBAF inh 48*, SMARCA2 activ 1 and ASAP1 inh -2.
Screening O=C(Nc1ccc(F)cc1)N1C[C@@H]2[C@H](c3ccccc31)[C@H](CO)N2C(=O)c1ccccc1F returned esBAF inh 4.
C[C@H]1CN([C@@H](C)CO)C(=O)c2cc(C3=CCCC3)cnc2O[C@H]1CN(C)C was read as esBAF inh -2.
For CC(C)Cc1nnc(NC(=O)CCC(=O)Nc2ccccc2)s1 the results were ARFGAP1 inh -2, esBAF inh 0, SMARCA2 activ -2 and ASAP1 inh -4.
For Cc1ccc(-n2c(C)nc3oc4ccccc4c(=O)c3c2=O)cc1 the results were ARFGAP1 inh -3, esBAF inh 56*, SMARCA2 activ 3 and ASAP1 inh 16.
O=C(c1ccco1)N1CCN(c2ccc(Cl)c(Cl)c2)CC1 was read as ARFGAP1 inh 5, esBAF inh 44*, SMARCA2 activ -2 and ASAP1 inh -10.
Screening CSc1nc2ccc(NC(=O)c3ccc(Cl)s3)cc2s1 returned ARFGAP1 inh 2, esBAF inh 50*, SMARCA2 activ 3 and ASAP1 inh 11.
`C[C@@H]1CN([C@@H](C)CO)C(=O)c2cc(C3=CCCC3)cnc2O[C@H]1CN(C)C(=O)NC1CCCC1` gave esBAF inh -2.
For CCNC(=O)C[C@@H]1CC[C@H](NC(=O)C2CC2)[C@H](CO)O1 the results were esBAF inh 0.
Cc1occc1-c1nnc(SCC(=O)N2CCCCC2C)o1 (configuration not stated) was read as ARFGAP1 inh 13, esBAF inh 10, SMARCA2 activ -3 and ASAP1 inh 1.
Screening COc1ccc(C(=O)OCC(=O)c2ccc(CNC(C)=O)s2)cc1 returned ARFGAP1 inh -11, esBAF inh 18, SMARCA2 activ -1 and ASAP1 inh -15.
Screening CC(C)COC(=O)c1ccc(NC(=O)C2C3CCC(C3)C2C(=O)O)cc1 (configuration not stated) returned ARFGAP1 inh 14, esBAF inh 58*, SMARCA2 activ 6 and ASAP1 inh -1.
For CCCN1CCC(=NNC(=O)c2ccc(Br)o2)CC1 the results were ARFGAP1 inh 7, esBAF inh 4, SMARCA2 activ 4 and ASAP1 inh -8.
For COc1cc(OC)cc(-c2nc3cc(C)ccc3o2)c1 the results were ARFGAP1 inh -3, esBAF inh 45*, SMARCA2 activ 8 and ASAP1 inh -7.
O=C(N/N=C/c1ccc([N+](=O)[O-])o1)c1cc2ccccc2o1 was read as ARFGAP1 inh -5, SMARCA2 activ -9 and ASAP1 inh 5.
For O=C(CCCc1ccccc1)Nc1ccccn1 the results were ARFGAP1 inh 0, esBAF inh 31, SMARCA2 activ -1 and ASAP1 inh -2.
CC(C)CN=CC1=C(O)c2ccccc2C1=O was read as ARFGAP1 inh 1, SMARCA2 activ 1 and ASAP1 inh 4.
For Cc1c(C(=O)Nc2cccnc2Cl)oc2ccccc12 the results were ARFGAP1 inh 15, esBAF inh 48*, SMARCA2 activ 3 and ASAP1 inh 4.
CCOc1ccc(NC(=O)CNC(=O)Cc2ccccc2)cc1 was read as ARFGAP1 inh -6, esBAF inh -6, SMARCA2 activ -3 and ASAP1 inh -9.
For O=C(c1ccccc1)N1CC[C@@H]2[C@@H](CO)Nc3ccc(C#Cc4cccnc4)cc3[C@@H]21 the results were esBAF inh 5.
O=C(Cc1ccccc1)N1C[C@H]2[C@@H](c3ccccc31)[C@@H](CO)N2C(=O)C1CC1 was read as esBAF inh 10.

Assay outcomes from PubChem BioAssay.
